Measurements pooled from the literature.
Compare with care: the assays were run in different laboratories.
Target: Homeodomain-interacting protein kinase 3 (HIPK3, Homo sapiens, UniProt Q9H422)

CN(C)c1nccc(-c2cnn3ncccc23)n1  remaining binding (binding; 1 µM): 51%
C=CC(=O)N1CCC(C(=O)NCC(=O)N2CCN(c3nc(-c4cnc(N)nc4C(F)F)nc(N4CCOCC4)n3)CC2)CC1  remaining binding (binding, competition with immobilised ligand; 1 µM): 100%
c1cnn2ncc(-c3ccnc(N4CCC45COC5)n3)c2c1  remaining binding (binding; 1 µM): 50%
COc1cnc(Nc2cccc(S(N)(=O)=O)c2)nc1N1CCN(c2ccccc2)C(=O)C1  remaining binding (binding, competition with immobilised ligand; 1 µM): 82%
CCCCN(CCCC)C(=O)CN1C[C@@H](c2cc(OC)c3c(c2)OCO3)[C@H](C(=O)O)[C@H]1CC(C)(C)CCC  remaining binding (cell-free assay, competition with immobilised ligand; 1 µM): 100%
C[C@@H](c1ccc(-n2cnc3c(N)ncnc32)cc1)N1CCc2nn(C)c(Cc3ccccc3)c2C1=O  remaining binding (binding, competition with immobilised ligand; 0.1 µM): 64%
CN(C)c1nccc(-c2cnc3ncccn23)n1  remaining binding (binding; 1 µM): 46%
O=C(Nc1ccc(Oc2ccc(F)cc2)cc1)N1CCc2ncccc2[C@H]1c1ccc(F)cc1  remaining binding (cell-free assay, competition with immobilised ligand; 1 µM): 92%
O=C(c1ccc(Nc2ncc(Cl)c(-c3ccc(Cl)s3)n2)cc1)N1CCC(N2CCCC2)CC1  remaining binding (binding, competition with immobilised ligand; 1 µM): 3.5%
O=C(Nc1c[nH]nc1C(=O)NC1CCNCC1)c1cc(F)cc(F)c1  remaining binding (binding, competition with immobilised ligand; 1 µM): 41%
CCC(=O)N[C@H]1CC[C@@H](C(=O)N(C)c2ccc(-c3nc4ccccc4o3)cc2)C1  remaining binding (cell-free assay, competition with immobilised ligand; 1 µM): 74%
C[C@@H]1CCN(c2nccc(-c3cnn4ncccc34)n2)C1  remaining binding (binding; 1 µM): 68%
O=C(O)c1cc(-c2ccc(C3CCNCC3)cc2)c2ccc(-c3ccc(C(F)(F)F)cc3)cc2c1  remaining binding (cell-free assay, competition with immobilised ligand; 1 µM): 100%
O=C(NCCCN1CCOCC1)c1ccc(Nc2ncc(Cl)c(-c3ccc(Cl)s3)n2)cc1  remaining binding (binding, competition with immobilised ligand; 1 µM): 15%
O=C(NCc1ncc(C(F)(F)F)cc1Cl)c1ccc2c(c1)C1(CCS(=O)(=O)CC1)[C@@H](C1CC1)N2S(=O)(=O)c1ccc(F)cc1  remaining binding (cell-free assay, competition with immobilised ligand; 1 µM): 81%
N[C@@H]1CCN(c2nccc(-c3cnn4ncccc34)n2)C1  remaining binding (binding; 1 µM): 83%
CNC(=O)[C@@H]1CC[C@@H](n2c(-c3ccc4cnccc4c3)nc3ccc(C(=O)NCc4cccc(C(N)=O)c4)cc32)C1  remaining binding (binding, competition with immobilised ligand; 1 µM): 100%
O=C1NC(c2ccccn2)Sc2ccccc21 (stereo not shown)  remaining binding (cell-free assay, competition with immobilised ligand; 1 µM): 86%
CN(c1nccc(-c2cnn3ncccc23)n1)C1CC1  remaining binding (binding; 1 µM): 100%
CCN1CCN(Cc2ccc(C(=O)Nc3ccc(C)c(Oc4ccc5c(c4)CC(=O)N5)c3)cc2C(F)(F)F)CC1  remaining binding (binding, competition with immobilised ligand; 1 µM): 100%
Cc1cnn2ncc(-c3ccnc(N(C)C)n3)c2c1  remaining binding (binding; 1 µM): 68%
O=C(c1ccc(Nc2ncc(Cl)c(-c3cc4ccccc4s3)n2)cc1)N1CCC(N2CCCC2)CC1  remaining binding (binding, competition with immobilised ligand; 1 µM): 1.8%
